Data on nine compounds can be found in ChEMBL document CHEMBL1136983, “Synthesis, cleavage, and antifungal activity of a number of novel, water-soluble ester prodrugs of antifungal triazole CS-758” (Bioorg Med Chem Lett, 2009).

Structures are written as SMILES. The source made the active and inactive calls. The rule behind the calls is not given here.

A short description of data set [1]: Solubility in water. It is filed as physicochemical.
In data set [2] the test system is Rattus norvegicus. Put plainly: Half life in rat assessed as CS-758 elimination at 2 mg/kg, iv. As to conditions: in vivo. The data set is classed as ADME, organism-based. On the set-up: dose 2 mg/kg, route intravenous. In a few lines:
(§1)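 Rats received a single iv dose of prodrug at 2 mg/kg, and plasma CS-758 was followed over time (average of three rats). Bioavailability (%) = AUC of CS-758 after iv prodrug / AUC of CS-758 after iv CS-758 dissolved in polyethylene glycol solution × 100.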

Data set [3] has as its system Candida albicans. Put plainly: Antifungal activity against Candida albicans SANK 51486 infected in mouse at 0.2 to 20 mg/kg, iv administered 2 hrs post infection measured after 24 hrs. The data set is classed as functional, organism-based. The procedure, abridged:
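Mouse systemic Candida albicans infection, challenge 4.2 × 10⁵ CFU/mouse. Single dose 2 h after challenge, at 0.2, 2 or 20 mg/kg, vehicle controls. Kidney viable cell counts taken at 24 h. Mean + S.E., n = 8 per group, significance at p<0.05 and p<0.001.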

Data set [4] deals with Liver microsomes. Put plainly: Metabolic stability in human liver microsomes assessed as formation of (2R,3R)-3-((2R,5r)-2-((1E,3E)-4-(4-cyano-2-fluorophenyl)buta-1,3-dienyl)-1,3-dioxan-5-ylthio)-2-(2,4-difluorophenyl)-1-(1H-1,2,4-triazol-1-yl)butan-2-yl 2-hydroxyacetate after 120 mins. It is filed as ADME, Microsome. Conditions: 2 h. On the technique in general: Liver microsomes are a subcellular fraction often used to study metabolism.

In data set [5] the test system is Liver microsomes. Put plainly: Metabolic stability in human liver microsomes assessed as formation of (2R,3R)-3-((2R,5r)-2-((1E,3E)-4-(4-cyano-2-fluorophenyl)buta-1,3-dienyl)-1,3-dioxan-5-ylthio)-2-(2,4-difluorophenyl)-1-(1H-1,2,4-triazol-1-yl)butan-2-yl 2-hydroxyacetate after 30 mins. It is filed as ADME, Microsome. As to conditions: 0.5 h.
Data set [6] is described as follows: Bioavailability in rat at 2 mg/kg, iv. It is filed as ADME, organism-based. As to conditions: in vivo. The procedure, abridged:
as §1

Data set [7] in a line: Cmax in rat at 2 mg/kg, iv. Conditions: in vivo. On the set-up: dose 2 mg/kg, route intravenous. It is filed as ADME, organism-based. In a few lines:
as §1

By solubility is commonly meant the concentration that dissolves in the medium under given conditions. In general, bioavailability refers to dose-corrected exposure relative to a reference, in per cent. A low value points to poor availability. As a reminder, the Cmax is the highest concentration seen after dosing.

Consider `C[C@@H](S[C@H]1CO[C@H](/C=C/C=C/c2ccc(C#N)cc2F)OC1)[C@@](Cn1cncn1)(OP(=O)([O-])O)c1ccc(F)cc1F.[Na+]`, for which the solubility in data set [1] is more than 30000 µg/mL. In data set [2], the t1/2 is 5.7 h. For the same compound, the outcome in data set [3] was Active. Consider `C[C@@H](S[C@H]1CO[C@H](/C=C/C=C/c2ccc(C#N)cc2F)OC1)[C@@](Cn1cncn1)(OC(=O)COC(=O)CCC(=O)[O-])c1ccc(F)cc1F.[Na+]`, for which the result in data set [4] and in data set [5] was Active. This compound also registered a solubility in data set [1] of more than 10000 µg/mL. In data set [1], `C[C@@H](S[C@H]1CO[C@H](/C=C/C=C/c2ccc(C#N)cc2F)OC1)[C@@](Cn1cncn1)(OC(=O)CN(C)C)c1ccc(F)cc1F` registered a solubility of less than 1000 µg/mL. As to `C[C@@H](S[C@H]1CO[C@H](/C=C/C=C/c2ccc(C#N)cc2F)OC1)[C@@](Cn1cncn1)(OC(=O)CCN)c1ccc(F)cc1F`, the solubility in data set [1] was less than 1000 µg/mL. In the case of `C[C@@H](S[C@H]1CO[C@H](/C=C/C=C/c2ccc(C#N)cc2F)OC1)[C@@](Cn1cncn1)(OC(=O)CN)c1ccc(F)cc1F`, in data set [1], the solubility is less than 1000 µg/mL.

For `C[C@@H](S[C@H]1CO[C@H](/C=C/C=C/c2ccc(C#N)cc2F)OC1)[C@@](Cn1cncn1)(OC(=O)C[N+](C)(C)C)c1ccc(F)cc1F.[Cl-]`, in data set [6], the bioavailability came out at 3.3%. The solubility in data set [1] is more than 10000 µg/mL.

With `C[C@@H](S[C@H]1CO[C@H](/C=C/C=C/c2ccc(C#N)cc2F)OC1)[C@](O)(Cn1cncn1)c1ccc(F)cc1F` [EMBECONAZOLE], the bioavailability in data set [6] came to 3.3%. Moreover, the peak level in data set [7] (Cmax) was 1300 ng/mL. The compound `C[C@@H](S[C@H]1CO[C@H](/C=C/C=C/c2ccc(C#N)cc2F)OC1)[C@@](Cn1cncn1)(OC(=O)CO)c1ccc(F)cc1F` came in with a solubility in data set [1] of less than 1000 µg/mL. Turning to `C[C@@H](S[C@H]1CO[C@H](/C=C/C=C/c2ccc(C#N)cc2F)OC1)[C@@](Cn1cncn1)(OC(=O)COP(=O)([O-])O)c1ccc(F)cc1F.[Na+]`, the outcome in data set [4] and in data set [5] was Active. The same compound had a solubility in data set [1] of more than 10000 µg/mL.
